Data on five compounds can be found in ChEMBL document CHEMBL1157606, “Acylated phenylethanoid oligoglycosides with hepatoprotective activity from the desert plant Cistanche tubulosa” (Bioorg Med Chem, 2010).

For one assay, the system named is Hepatocyte. The assay is described as follows: Hepatoprotective activity in ddY mouse primary cultured hepatocytes assessed as inhibition of D-galactosamine-induced cytotoxicity after 44 hrs by MTT assay. It is filed as functional, cell-based. The procedure, abridged: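 Hepatocytes isolated from male ddY mice (30–35 g) by collagenase perfusion; 4 × 10^4 cells/well in William's E with 10% FBS, pre-cultured 4 h at 37 °C, 5% CO2, then 44 h with D-GalN (2 mM) ± sample. MTT (4 h); formazan in isopropanol/0.04 M HCl, OD 570 nm (ref 655 nm). Inhibition % = (sample − control)/(normal − control) × 100.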
Background: Tetrazolium dyes change colour on reduction, which living cells bring about.

The next assay relates to L929. The assay is described as follows: Cytoprotective activity in mouse L929 cells assessed as inhibition of TNF-alpha-induced cytotoxicity after 44 hrs by MTT assay. In kind it is functional, cell-based. Conditions: L929, 44 h. In short, it runs like this:
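L929 cells kept in MEM with 10% FBS and non-essential amino acids at 37 °C, 5% CO2; seeded 3 × 10^4 cells/well, exposed 44 h to TNF-α (20 ng/mL) with or without sample (DMSO, final 0.5%). Viability by MTT: formazan dissolved in acidic isopropanol, OD 570 nm (ref 655 nm). Inhibition % = (sample − control)/(normal − control) × 100.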

Assay [1] concerns Mus musculus. Briefly: Hepatoprotective activity against D-galactosamine/lipopolysaccharide-induced liver injury in ddY mouse assessed as inhibition of increase in sAST level at 25 mg/kg, po administered 1 hr before D-GalN/LPS challenge measured after 10 hrs. In kind it is functional. In short, it runs like this: (§1)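 Male ddY mice (25–30 g), fasted 20 h. Sample suspended in 5% gum arabic, given orally at 10 mL/kg 1 h before i.p. D-GalN (350 mg/kg) plus LPS (10 μg/kg) in saline. Vehicle controls dosed alike. Blood from infraorbital venous plexus at 10 h; sAST and sALT by Reitman–Frankel method. Hydrocortisone as reference.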

Assay [2] concerns Mus musculus. The assay is described as follows: Hepatoprotective activity against D-galactosamine/lipopolysaccharide-induced liver injury in ddY mouse assessed as inhibition of increase in sAST level at 100 mg/kg, po administered 1 hr before D-GalN/LPS challenge measured after 10 hrs. In kind it is functional. The procedure, abridged:
as §1

In assay [3] the test system is Mus musculus. The assay is described as follows: Hepatoprotective activity against D-galactosamine/lipopolysaccharide-induced liver injury in ddY mouse assessed as inhibition of increase in sALT level at 25 mg/kg, po administered 1 hr before D-GalN/LPS challenge measured after 10 hrs. It is filed as functional. The procedure, abridged: as §1
In assay [4] the test system is Mus musculus. Briefly: Hepatoprotective activity against D-galactosamine/lipopolysaccharide-induced liver injury in ddY mouse assessed as inhibition of increase in sALT level at 100 mg/kg, po administered 1 hr before D-GalN/LPS challenge measured after 10 hrs. In kind it is functional. In short, it runs like this:
as §1

Assay [5] deals with Peritoneal macrophage cell. Briefly: Inhibition of LPS-induced nitric oxide production in ddY mouse peritoneal macrophages. It is filed as functional, cell-based.
In assay [6] the test system is Peritoneal macrophage cell. The assay is described as follows: Inhibition of LPS-induced TNFalpha production in ddY mouse peritoneal macrophages. In kind it is functional, cell-based. The procedure, abridged:
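Thioglycollate-elicited peritoneal macrophages from male ddY mice, 5 × 10^5 cells/well in RPMI 1640 with 5% FBS, 1 h pre-culture, nonadherent cells washed off. Compound (DMSO, final 0.5%) added 10 min before LPS (medium containing 10 μg/mL), 4 h incubation; TNF-α in medium by ELISA.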

Assay [7] has as its system Mus musculus. Briefly: Hepatoprotective activity against D-galactosamine/lipopolysaccharide-induced liver injury in ddY mouse assessed as inhibition of increase in sAST level at 10 mg/kg, po administered 1 hr before D-GalN/LPS challenge measured after 10 hrs. In kind it is functional. In short, it runs like this:
as §1

Assay [8] has as its system Mus musculus. Briefly: Hepatoprotective activity against D-galactosamine/lipopolysaccharide-induced liver injury in ddY mouse assessed as inhibition of increase in sALT level at 10 mg/kg, po administered 1 hr before D-GalN/LPS challenge measured after 10 hrs. It is filed as functional. The procedure, abridged:
as §1

In general, IC50 refers to the midpoint of a concentration-inhibition curve. The term inhibition in vivo denotes how much of the control response was suppressed.

`C[C@@H]1O[C@@H](O[C@@H]2[C@@H](O)[C@H](OCCc3ccc(O)c(O)c3)O[C@H](COC(=O)/C=C/c3ccc(O)c(O)c3)[C@H]2O)[C@H](O)[C@H](O)[C@H]1O` [ISOACTEOSIDE]: the IC50 in the assay with Hepatocyte is 5.3 µM; in the assay on L929, 22.7 µM; in [5], more than 100 µM; in assay [6], more than 100 µM. Further, the inhibition in vivo at 25 mg/kg was 46.1% with Mus musculus [1] and 40.2% in the assay with Mus musculus [3]. In addition, the values for the inhibition in vivo at 100 mg/kg in the assay with Mus musculus [2] and with Mus musculus [4] were 70.9% and 58.7%, respectively.
In the case of `C[C@H]1O[C@H](O[C@@H]2[C@@H](O)[C@H](OCCc3ccc(O)c(O)c3)O[C@H](CO[C@H]3O[C@@H](CO)[C@H](O)[C@@H](O)[C@@H]3O)[C@H]2OC(=O)/C=C/c2ccc(O)c(O)c2)[C@@H](O)[C@@H](O)[C@@H]1O` [ECHINACOSIDE], the IC50 is 10.2 µM with Hepatocyte, 31.1 µM with L929, more than 100 µM in assay [5] and more than 100 µM in assay [6]. Also, the inhibition in vivo at 25 mg/kg worked out at 61.2% in the assay with Mus musculus [1] and 43.8% in the assay on Mus musculus [3]. Moreover, the inhibition in vivo at 100 mg/kg with Mus musculus [2] turned out to be 66.7%; in the assay on Mus musculus [4], 52%.
`C[C@@H]1O[C@@H](O[C@@H]2[C@@H](O)[C@H](OCCc3ccc(O)c(O)c3)O[C@H](CO)[C@H]2OC(=O)/C=C/c2ccc(O)c(O)c2)[C@H](O)[C@H](O)[C@H]1O` [ACETOSIDE]: the IC50 with Hepatocyte was 4.6 µM; in the assay on L929, 17.8 µM; in assay [5], more than 100 µM; in [6], more than 100 µM. Also, the values for the inhibition in vivo at 25 mg/kg with Mus musculus [1] and in the assay with Mus musculus [3] were 51.3% and 44.4%, respectively. Also, the inhibition in vivo at 100 mg/kg was determined as 68.5% in the assay with Mus musculus [2] and 59.5% with Mus musculus [4].
`C[C@]12CCC(=O)C=C1CC[C@@H]1[C@@H]2[C@@H](O)C[C@@]2(C)[C@H]1CC[C@]2(O)C(=O)CO` [HYDROCORTISONE]: the inhibition in vivo at 10 mg/kg with Mus musculus [7] was found to be 94.2%; with Mus musculus [8], 97.7%.
Regarding `COc1cc(C2Oc3cc([C@H]4Oc5cc(O)cc(O)c5C(=O)[C@@H]4O)ccc3OC2CO)ccc1O` (stereo partly drawn) [SILIBININ], the values for the IC50 in the assay on Hepatocyte and in the assay with L929 were 38.8 µM and 60.4 µM, respectively.
